Tests used:
[1] = biological target: T1, Macrophage colony-stimulating factor 1 receptor (Homo sapiens, UniProt P07333); assay: Inhibition of recombinant human FMS (538 to end residues) using KKKSPGEYVNIEFG as substrate measured after 40 mins in presence of [gamma33P]ATP by radiometric scintillation counting method
Outline: (§1)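 Eurofins radiometric kinase assay run at ATP equal to Km for each kinase. 9-point dose–response in duplicate gives the IC50.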

[2] = biological target: T2, Serine/threonine-protein kinase 17A (Homo sapiens, UniProt Q9UEE5); assay: Displacement of tracer K9 from NLuc fused DRAK1 (unknown origin) expressed in HEK293 cells by NanoBRET assay; type: cell-based
T2 sequence (Q9UEE5 whole entry): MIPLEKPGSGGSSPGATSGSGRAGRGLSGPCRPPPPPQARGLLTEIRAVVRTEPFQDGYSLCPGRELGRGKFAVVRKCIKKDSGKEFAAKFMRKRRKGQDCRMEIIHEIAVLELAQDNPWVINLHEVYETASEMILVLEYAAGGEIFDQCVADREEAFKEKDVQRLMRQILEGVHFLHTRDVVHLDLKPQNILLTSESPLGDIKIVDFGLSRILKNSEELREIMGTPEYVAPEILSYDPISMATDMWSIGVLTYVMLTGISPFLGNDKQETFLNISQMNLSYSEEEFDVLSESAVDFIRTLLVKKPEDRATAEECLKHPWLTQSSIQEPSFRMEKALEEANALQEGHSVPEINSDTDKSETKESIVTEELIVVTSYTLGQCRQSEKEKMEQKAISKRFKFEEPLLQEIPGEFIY

[3] = biological target: MAP/microtubule affinity-regulating kinase 3 (Homo sapiens, UniProt P27448); assay: Displacement of tracer K9 from NLuc fused MARK3 (unknown origin) expressed in HEK293 cells by NanoBRET assay; type: cell-based
[4] = biological target: T3, MAP/microtubule affinity-regulating kinase 4 (Homo sapiens, UniProt Q96L34); assay: Displacement of tracer K5 from NLuc fused MARK4 (unknown origin) expressed in HEK293 cells by NanoBRET assay; type: cell-based
T3 sequence (Q96L34 whole entry): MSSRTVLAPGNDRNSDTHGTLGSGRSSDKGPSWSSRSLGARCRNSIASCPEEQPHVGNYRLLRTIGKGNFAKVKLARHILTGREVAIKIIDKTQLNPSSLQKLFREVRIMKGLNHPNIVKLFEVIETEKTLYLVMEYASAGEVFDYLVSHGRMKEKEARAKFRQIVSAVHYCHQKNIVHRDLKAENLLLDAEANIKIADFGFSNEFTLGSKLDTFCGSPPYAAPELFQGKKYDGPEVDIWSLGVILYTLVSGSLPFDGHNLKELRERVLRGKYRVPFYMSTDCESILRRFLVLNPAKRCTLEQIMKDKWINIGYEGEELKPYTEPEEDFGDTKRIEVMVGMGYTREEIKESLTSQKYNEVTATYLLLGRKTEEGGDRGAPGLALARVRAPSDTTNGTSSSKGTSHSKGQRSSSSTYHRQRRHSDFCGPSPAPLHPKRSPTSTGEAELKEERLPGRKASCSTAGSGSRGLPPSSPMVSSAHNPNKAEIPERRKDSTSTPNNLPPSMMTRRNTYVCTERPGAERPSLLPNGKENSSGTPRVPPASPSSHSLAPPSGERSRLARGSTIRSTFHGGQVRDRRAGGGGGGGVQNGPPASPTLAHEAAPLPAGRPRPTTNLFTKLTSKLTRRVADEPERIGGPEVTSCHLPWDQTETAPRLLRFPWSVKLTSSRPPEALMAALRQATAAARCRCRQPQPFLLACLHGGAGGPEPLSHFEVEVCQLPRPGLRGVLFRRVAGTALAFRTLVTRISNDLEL

[5] = biological target: T4, Serine/threonine-protein kinase TBK1 (Homo sapiens, UniProt Q9UHD2); assay: Displacement of tracer K5 from NLuc fused TBK1 (unknown origin) expressed in HEK293 cells by NanoBRET assay; type: cell-based
T4 sequence (Q9UHD2 whole entry): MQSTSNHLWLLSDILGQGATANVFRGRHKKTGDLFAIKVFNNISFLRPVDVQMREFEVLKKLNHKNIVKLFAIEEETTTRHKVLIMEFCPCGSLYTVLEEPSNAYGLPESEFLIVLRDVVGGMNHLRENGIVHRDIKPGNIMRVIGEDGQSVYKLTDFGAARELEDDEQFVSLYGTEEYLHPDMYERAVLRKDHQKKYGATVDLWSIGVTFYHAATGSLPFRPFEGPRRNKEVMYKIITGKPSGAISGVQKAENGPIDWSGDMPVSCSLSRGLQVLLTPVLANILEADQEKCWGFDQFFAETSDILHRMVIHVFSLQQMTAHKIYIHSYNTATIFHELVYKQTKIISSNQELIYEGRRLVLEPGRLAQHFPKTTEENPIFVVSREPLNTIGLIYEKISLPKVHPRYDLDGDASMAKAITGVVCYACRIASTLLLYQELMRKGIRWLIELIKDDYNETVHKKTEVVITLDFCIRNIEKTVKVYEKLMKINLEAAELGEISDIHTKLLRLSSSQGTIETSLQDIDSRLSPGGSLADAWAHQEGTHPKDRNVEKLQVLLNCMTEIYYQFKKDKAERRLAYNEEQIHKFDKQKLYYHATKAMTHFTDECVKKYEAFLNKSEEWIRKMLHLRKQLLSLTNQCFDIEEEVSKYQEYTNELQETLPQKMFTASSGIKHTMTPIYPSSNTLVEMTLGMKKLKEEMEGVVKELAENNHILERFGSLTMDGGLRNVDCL
Outline: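 HEK293 cells grown in DMEM with 10% FBS at 37 °C, 5% CO2. NanoBRET assay run in dose–response per manufacturer's protocol with tracer K-5 at 0.5 μM. SEM calculated for assays run more than once.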

[6] = biological target: T5, Non-receptor tyrosine-protein kinase TYK2 (Homo sapiens, UniProt P29597); assay: Inhibition of human TYK2 (875 to end residues) using GGMEDIYFEFMGGKKK as substrate measured after 40 mins in presence of [gamma33P]ATP by radiometric scintillation counting method
Outline: (§2)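 Eurofins radiometric enzymatic assay with ATP at Km for each kinase. IC50 was derived from a 9-point dose–response curve run in duplicate.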

[7] = biological target: T1, Macrophage colony-stimulating factor 1 receptor; assay: Inhibition of NanoLuc-fused CSF1R (unknown origin) expressed in HEK293 cells incubated for 2 hrs by NanoBRET assay; type: cell-based
[8] = biological target: T5, Non-receptor tyrosine-protein kinase TYK2; assay: Inhibition of NanoLuc-fused TYK2 (unknown origin) expressed in HEK293 cells incubated for 2 hrs by NanoBRET assay; type: cell-based
Outline: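 Cellular NanoBRET target-engagement assays were run by Carna Biosciences to the manufacturer's protocol. Dose–response was in singlicate, with compounds tested at concentrations up to 10 μM.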

[9] = Kinetic solubility of compound in PBS at pH 7.4 incubated for 24 hrs by chemiluminscent nitrogen detection method; type: physicochemical; details: buffer, pH 7.4, 24 h
Outline: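 Filtrates were quantified by total chemiluminescent nitrogen determination against a calibration curve, with correction for background nitrogen from DMSO and medium.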

[10] = Effective permeability in PBS at 7.4 incubated for 5 hrs by PAMPA analysis; type: ADME; details: pH 7.4, 5 h
Outline: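 PAMPA: DMSO stocks were diluted in PBS pH 7.4 and placed in the donor compartment, with PBS pH 7.4 in the acceptor, for 5 h. Both compartments were quantified by CLND against a calibration curve, with background nitrogen correction. Effective permeability was calculated from donor and acceptor concentrations using measured rather than assumed solubility.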

[11] = biological target: Tyrosine-protein kinase JAK2 (Homo sapiens) (UniProt O60674); assay: Inhibition of recombinant human JAK2 (808 to end residues) using KTFCGTPEYLAPEVRREPRILSEEEQEMFRDFDYIADWC as substrate at 1 uM incubated for 40 mins in presence of [gamma-33P-ATP] by radiometric scintillation assay relative to control
Outline: (§3)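 Eurofins radiometric kinase assay with ATP at Km for each kinase. Compound was tested at a single 1 μM concentration in duplicate, and the result is reported as percent of control.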

[12] = biological target: T2, Serine/threonine-protein kinase 17A; assay: Inhibition of recombinant human DRAK1 using KKLNRTLSFAEPG as substrate after 40 mins in presence of [gamma-33ATP] by scintillation counting based radiometry assay; outline: as §1
[13] = biological target: Serine/threonine-protein kinase 17B (Homo sapiens, UniProt O94768); assay: Inhibition of recombinant human DRAK2 using KKRPQRRYSNVF as substrate after 120 mins in presence of [gamma-33ATP] by scintillation counting based radiometry assay; outline: as §2
[14] = biological target: AP2-associated protein kinase 1 (Homo sapiens, UniProt Q2M2I8); assay: Inhibition of human AAK1 using peptide as substrate incubated for 120 mins in presence of [gamma-33ATP] by scintillation counting based radiometry assay; outline: as §1
[15] = biological target: Serine/threonine-protein kinase SIK2 (Homo sapiens, UniProt Q9H0K1); assay: Inhibition of recombinant human SIK2 (1 to 276 residues) using KKKVSRSGLYRSPSMPENLNRPR as substrate measured after 40 mins in presence of [gamma33P]ATP by radiometric scintillation counting method; outline: as §1
[16] = biological target: MAP kinase-interacting serine/threonine-protein kinase 2 (Homo sapiens, UniProt Q9HBH9); assay: Inhibition of full length recombinant human MKNK2 using myelin basic protein as substrate incubated for 40 mins in presence of [gamma-33P-ATP] by radiometric scintillation assay; outline: as §1
[17] = biological target: T6, BMP-2-inducible protein kinase (Homo sapiens, UniProt Q9NSY1); assay: Residual activity of human BMP2K at 1 uM using peptide as substrate incubated for 120 mins in presence of [gamma-33P-ATP] by radiometric scintillation assay relative to control
[18] = biological target: High affinity nerve growth factor receptor (Homo sapiens, UniProt P04629); assay: Inhibition of human TrkA (440 to end residues) using KKKSPGEYVNIEFG as substrate measured after 40 mins in presence of [gamma33P]ATP by scintillation counting method; outline: as §1
[19] = biological target: Aurora kinase B (Homo sapiens) (UniProt Q96GD4); assay: Inhibition of full length recombinant human AURKB using AKRRRLSSLRA as substrate at 1 uM incubated for 40 mins in presence of [gamma-33P-ATP] by radiometric scintillation assay relative to control; outline: as §3
[20] = Inhibition of human TTBK1 (1 to 479 residues) using Casein as substrate measured after 40 mins in presence of [gamma33P]ATP by scintillation counting method; outline: as §1
[21] = biological target: T6, BMP-2-inducible protein kinase; assay: Inhibition of 1recombinant human BMP2K using myelin basic protein as substrate incubated for 120 mins in presence of [gamma-33P-ATP] by radiometric scintillation assay

Chain of MAP/microtubule affinity-regulating kinase 3 (P27448 whole entry, the tested form may be a part): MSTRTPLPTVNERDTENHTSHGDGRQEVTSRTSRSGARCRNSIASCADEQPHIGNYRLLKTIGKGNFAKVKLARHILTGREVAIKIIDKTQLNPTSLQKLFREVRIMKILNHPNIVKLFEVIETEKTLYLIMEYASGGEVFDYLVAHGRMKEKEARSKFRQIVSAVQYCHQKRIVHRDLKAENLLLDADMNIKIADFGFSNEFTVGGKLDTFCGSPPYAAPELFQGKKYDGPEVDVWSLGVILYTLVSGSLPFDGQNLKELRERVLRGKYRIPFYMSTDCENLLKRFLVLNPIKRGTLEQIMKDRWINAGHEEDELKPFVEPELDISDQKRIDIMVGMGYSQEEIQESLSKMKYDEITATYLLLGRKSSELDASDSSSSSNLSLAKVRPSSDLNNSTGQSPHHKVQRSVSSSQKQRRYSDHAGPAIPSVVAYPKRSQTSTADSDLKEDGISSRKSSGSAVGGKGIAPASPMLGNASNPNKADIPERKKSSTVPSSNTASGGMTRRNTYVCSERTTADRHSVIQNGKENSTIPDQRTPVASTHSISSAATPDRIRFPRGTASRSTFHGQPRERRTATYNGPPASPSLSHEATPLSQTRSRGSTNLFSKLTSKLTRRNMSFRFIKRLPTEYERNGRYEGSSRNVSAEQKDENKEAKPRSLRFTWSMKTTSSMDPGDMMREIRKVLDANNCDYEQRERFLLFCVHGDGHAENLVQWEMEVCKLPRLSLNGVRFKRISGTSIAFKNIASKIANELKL
T5 sequence (P29597 whole entry): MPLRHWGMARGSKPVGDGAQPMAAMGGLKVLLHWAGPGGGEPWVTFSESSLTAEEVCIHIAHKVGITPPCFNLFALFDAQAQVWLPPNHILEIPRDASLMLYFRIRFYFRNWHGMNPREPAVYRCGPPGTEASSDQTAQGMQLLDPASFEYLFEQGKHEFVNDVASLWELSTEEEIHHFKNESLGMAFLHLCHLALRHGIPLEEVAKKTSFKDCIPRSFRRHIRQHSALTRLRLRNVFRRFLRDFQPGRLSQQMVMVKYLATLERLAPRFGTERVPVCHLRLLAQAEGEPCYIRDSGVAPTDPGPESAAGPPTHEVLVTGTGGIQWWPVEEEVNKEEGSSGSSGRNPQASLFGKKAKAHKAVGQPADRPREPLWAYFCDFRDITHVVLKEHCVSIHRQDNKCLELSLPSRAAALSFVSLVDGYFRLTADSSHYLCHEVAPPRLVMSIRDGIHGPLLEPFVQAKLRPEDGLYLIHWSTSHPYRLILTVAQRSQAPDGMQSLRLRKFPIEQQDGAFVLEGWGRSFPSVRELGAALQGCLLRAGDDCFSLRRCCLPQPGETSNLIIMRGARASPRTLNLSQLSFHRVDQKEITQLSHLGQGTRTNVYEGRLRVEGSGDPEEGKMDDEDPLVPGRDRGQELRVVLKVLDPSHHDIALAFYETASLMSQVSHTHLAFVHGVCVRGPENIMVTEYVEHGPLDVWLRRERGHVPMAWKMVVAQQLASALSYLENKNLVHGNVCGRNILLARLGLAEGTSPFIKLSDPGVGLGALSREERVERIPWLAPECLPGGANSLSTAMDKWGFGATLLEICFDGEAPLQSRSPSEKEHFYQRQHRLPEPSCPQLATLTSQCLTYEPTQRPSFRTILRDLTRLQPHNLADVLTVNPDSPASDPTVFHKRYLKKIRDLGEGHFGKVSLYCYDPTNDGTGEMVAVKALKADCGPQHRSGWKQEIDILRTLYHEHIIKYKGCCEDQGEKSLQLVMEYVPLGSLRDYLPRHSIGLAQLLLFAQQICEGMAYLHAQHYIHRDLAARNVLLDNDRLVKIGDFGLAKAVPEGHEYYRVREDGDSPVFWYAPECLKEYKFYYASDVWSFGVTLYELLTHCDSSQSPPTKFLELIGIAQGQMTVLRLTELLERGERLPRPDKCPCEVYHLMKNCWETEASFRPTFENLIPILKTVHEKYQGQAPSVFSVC
Chain of Tyrosine-protein kinase JAK2 (Homo sapiens) (O60674 whole entry): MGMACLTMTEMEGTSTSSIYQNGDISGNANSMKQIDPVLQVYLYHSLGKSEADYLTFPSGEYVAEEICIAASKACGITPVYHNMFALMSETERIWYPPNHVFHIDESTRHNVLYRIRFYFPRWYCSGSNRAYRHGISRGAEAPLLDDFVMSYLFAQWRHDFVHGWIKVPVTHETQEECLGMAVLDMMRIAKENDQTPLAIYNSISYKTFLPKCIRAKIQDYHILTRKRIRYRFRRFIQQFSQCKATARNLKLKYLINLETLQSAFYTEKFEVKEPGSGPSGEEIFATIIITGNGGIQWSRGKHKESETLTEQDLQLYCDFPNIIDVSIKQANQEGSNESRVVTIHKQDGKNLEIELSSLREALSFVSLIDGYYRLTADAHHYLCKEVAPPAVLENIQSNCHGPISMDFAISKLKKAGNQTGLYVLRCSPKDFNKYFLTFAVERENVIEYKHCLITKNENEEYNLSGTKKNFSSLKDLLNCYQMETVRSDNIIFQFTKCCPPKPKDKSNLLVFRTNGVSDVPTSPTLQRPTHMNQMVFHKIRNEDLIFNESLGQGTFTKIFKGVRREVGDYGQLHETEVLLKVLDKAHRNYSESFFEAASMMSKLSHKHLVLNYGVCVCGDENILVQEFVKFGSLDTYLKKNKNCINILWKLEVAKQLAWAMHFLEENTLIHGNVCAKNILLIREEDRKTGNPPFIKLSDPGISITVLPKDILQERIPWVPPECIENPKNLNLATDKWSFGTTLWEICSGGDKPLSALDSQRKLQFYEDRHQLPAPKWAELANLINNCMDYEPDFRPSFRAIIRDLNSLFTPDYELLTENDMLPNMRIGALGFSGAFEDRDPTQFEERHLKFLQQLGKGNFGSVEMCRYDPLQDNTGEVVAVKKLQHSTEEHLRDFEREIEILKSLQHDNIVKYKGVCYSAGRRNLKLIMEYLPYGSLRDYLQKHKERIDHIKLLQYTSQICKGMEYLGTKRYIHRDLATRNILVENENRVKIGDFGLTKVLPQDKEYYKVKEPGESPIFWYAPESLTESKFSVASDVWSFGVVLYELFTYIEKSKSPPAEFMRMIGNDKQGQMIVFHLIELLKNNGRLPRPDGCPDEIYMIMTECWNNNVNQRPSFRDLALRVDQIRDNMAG
T6 sequence (Q9NSY1 whole entry, looked up): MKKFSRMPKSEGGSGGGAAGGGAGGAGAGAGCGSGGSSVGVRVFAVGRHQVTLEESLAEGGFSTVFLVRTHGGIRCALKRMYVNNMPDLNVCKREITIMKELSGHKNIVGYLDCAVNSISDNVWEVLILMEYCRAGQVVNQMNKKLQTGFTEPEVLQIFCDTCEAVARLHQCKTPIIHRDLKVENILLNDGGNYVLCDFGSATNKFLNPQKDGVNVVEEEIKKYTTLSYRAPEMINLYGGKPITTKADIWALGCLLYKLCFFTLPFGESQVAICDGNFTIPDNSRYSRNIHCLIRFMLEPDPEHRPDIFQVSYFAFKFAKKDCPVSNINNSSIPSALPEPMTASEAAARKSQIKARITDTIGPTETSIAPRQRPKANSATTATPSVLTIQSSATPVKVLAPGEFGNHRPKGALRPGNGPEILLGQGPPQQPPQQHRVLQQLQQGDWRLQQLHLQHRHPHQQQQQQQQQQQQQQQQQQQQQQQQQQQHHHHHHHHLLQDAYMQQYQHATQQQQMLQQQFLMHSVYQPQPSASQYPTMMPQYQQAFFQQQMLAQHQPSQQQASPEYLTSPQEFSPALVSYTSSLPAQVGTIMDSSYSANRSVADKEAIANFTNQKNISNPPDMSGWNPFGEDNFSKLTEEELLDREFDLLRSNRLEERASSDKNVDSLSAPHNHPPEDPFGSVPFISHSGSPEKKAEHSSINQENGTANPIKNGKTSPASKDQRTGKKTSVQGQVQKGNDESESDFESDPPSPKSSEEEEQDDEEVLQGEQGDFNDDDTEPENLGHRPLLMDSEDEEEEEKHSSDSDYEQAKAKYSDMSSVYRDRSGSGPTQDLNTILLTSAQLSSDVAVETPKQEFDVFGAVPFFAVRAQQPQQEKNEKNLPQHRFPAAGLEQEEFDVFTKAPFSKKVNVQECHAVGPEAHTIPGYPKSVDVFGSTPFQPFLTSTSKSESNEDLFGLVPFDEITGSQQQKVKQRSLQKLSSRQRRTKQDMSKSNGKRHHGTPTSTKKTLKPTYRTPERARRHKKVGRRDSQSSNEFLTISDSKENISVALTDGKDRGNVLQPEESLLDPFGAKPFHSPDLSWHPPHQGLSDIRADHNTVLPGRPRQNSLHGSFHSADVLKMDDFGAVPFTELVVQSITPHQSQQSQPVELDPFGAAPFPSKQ
Chain of Serine/threonine-protein kinase 17B (O94768 whole entry): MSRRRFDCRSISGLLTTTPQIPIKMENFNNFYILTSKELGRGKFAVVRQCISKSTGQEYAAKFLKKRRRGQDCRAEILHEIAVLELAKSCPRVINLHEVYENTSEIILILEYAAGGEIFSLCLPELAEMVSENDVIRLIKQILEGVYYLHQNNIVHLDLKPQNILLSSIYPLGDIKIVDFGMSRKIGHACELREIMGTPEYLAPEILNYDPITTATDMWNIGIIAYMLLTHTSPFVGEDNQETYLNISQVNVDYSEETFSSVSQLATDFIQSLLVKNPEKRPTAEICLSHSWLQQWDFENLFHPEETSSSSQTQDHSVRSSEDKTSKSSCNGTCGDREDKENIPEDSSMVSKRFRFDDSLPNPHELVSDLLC
Chain of Aurora kinase B (Homo sapiens) (Q96GD4 whole entry, the tested form may be a part): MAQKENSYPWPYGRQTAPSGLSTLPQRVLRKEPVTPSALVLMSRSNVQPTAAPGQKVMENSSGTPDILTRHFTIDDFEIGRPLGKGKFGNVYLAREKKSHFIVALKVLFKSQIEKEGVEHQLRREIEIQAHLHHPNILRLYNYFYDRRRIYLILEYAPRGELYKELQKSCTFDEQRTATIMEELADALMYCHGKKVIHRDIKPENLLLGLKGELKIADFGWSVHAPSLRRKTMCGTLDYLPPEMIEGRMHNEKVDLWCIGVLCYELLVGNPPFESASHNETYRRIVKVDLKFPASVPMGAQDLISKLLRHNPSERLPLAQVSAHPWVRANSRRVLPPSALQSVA

Row | Compound | IC50 [2] [nM] | IC50 [3] [nM] | IC50 [4] [nM] | IC50 [5] [nM] | IC50 [6] [nM] | Kinetic solubility [9] [µM] | % control [11] [%] | Peff [10] | also measured
1 | NS(=O)(=O)c1ccc(CNc2ccnc(Nc3cccc(NC(=O)N4CCCC4)c3)n2)cc1 | > 10000 | > 10000 | > 10000 | > 10000 | 33 | 147 | 62 |  | IC50 [1]: 305 nM; IC50 [7]: > 10000 nM; IC50 [8]: > 10000 nM; Peff ([10]; BLD = below limit of detection): Bld
2 | O=C(NCCCNc1ccnc(Nc2cccc(NC(=O)N3CCCC3)c2)n1)C1CCC1 | 2310 | > 10000 | > 10000 | > 10000 | 720 | 169 |  | 8.24 10^-8cm/s | IC50 [12]: 325 nM; IC50 [13]: 161 nM; IC50 [14]: 390 nM; IC50 [15]: 481 nM; IC50 [16]: 769 nM; % control [17]: 56%
3 | NS(=O)(=O)c1ccc(CNc2nc(Nc3cccc(NC(=O)N4CCCC4)c3)ncc2C2CC2)cc1 | > 10000 | > 10000 | > 10000 | > 10000 |  | 85.6 | 107 | 2.6 10^-6 cm/s | IC50 [18]: 477 nM; % control [19]: 61%; IC50 [20]: 128 nM; IC50 [21]: 2920 nM

From ChEMBL document CHEMBL5046221, “Identification of Pyrimidine-Based Lead Compounds for Understudied Kinases Implicated in Driving Neurodegeneration” (J Med Chem, 2022)
